Test results: ChEMBL document CHEMBL4673269, “Discovery of S64315, a Potent and Selective Mcl-1 Inhibitor” (J Med Chem, 2020)
Active and inactive are the calls of the source. No cut-off for these calls is given here.

Legend:
Cytochrome P450 2C8 = Cytochrome P450 2C8 (Homo sapiens, UniProt P10632); assay: Drug metabolism assessed as CYP2C8 (unknown origin) mediated metabolism; type: ADME
AMO1 [1] = assay: Antitumor activity against human AMO1 cells xenografted in CB-17 SCID mouse assessed as tumor growth inhibition at […] mg/kg, iv administered for 5 consecutive days measured on day 4 relative to control; type: functional; settings: 120 h, time 5 day, read-out: TGI
PL21 = assay: Antiproliferative activity against human PL21 assessed as reduction in cell viability incubated for 3 days by Cell Titer Blue assay; type: functional; settings: time 3.0 day
[2] = target: Induced myeloid leukemia cell differentiation protein Mcl-1 (Homo sapiens) (UniProt Q07820); assay: Stabilization of Mcl-1 in human HCT116 cells assessed as increase in Mcl-1 protein levels incubated for 16 hrs by western blot analysis; type: cell-based; settings: HCT-116, dose 0.3-10000 nM
Sequence of Induced myeloid leukemia cell differentiation protein Mcl-1 (Homo sapiens) (Q07820 whole entry): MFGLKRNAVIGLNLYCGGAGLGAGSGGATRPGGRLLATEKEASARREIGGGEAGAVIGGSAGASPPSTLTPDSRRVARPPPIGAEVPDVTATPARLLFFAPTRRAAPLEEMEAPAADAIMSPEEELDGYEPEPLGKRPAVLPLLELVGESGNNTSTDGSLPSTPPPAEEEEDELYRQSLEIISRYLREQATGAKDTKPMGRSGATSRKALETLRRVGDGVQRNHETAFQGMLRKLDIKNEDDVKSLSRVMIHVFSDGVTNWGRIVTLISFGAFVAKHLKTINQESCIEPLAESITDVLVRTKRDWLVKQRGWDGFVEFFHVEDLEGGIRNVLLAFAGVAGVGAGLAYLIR
Method in brief: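 HCT116 cells were seeded at 0.25×10⁶ per 35 mm dish in RPMI 1640 with 10% decomplemented FBS, 2 mM L-glutamine and 10 mM Hepes pH 7.4, at 37 °C and 5% CO₂. After 48 h they were dosed for 16 h and lysed in Hepes/KCl/MgCl₂/EDTA/1% NP40 buffer with inhibitors. Lysate (20 μg) was immunoblotted for Mcl-1, with actin as loading control.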

[3] = target: Bcl-2-like protein 1 (Homo sapiens) (UniProt Q07817); assay: Displacement of Bax BH3 domain from FLAG-tagged Bcl-xl (unknown origin) expressed in human Hela cells at 30 to 300 nM incubated for 2 hrs by immunoprecipitation assay; type: cell-based; settings: dose 30-300 nM
Sequence of Bcl-2-like protein 1 (Homo sapiens) (Q07817 whole entry, the tested form may be a part): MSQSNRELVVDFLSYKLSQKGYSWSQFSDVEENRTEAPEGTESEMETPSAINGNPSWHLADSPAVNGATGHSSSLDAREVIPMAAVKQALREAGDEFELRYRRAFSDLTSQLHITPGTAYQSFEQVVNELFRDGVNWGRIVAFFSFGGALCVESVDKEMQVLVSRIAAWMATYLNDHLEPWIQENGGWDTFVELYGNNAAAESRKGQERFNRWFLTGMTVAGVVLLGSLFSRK
Method in brief: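 HeLa cells in DMEM with 10% FCS were transiently transfected with Flag-tagged Mcl-1, Bcl-xL or Bcl-2 vectors. 24 h later they were treated for 2 h and lysed (Hepes pH 7.5, 150 mM KCl, MgCl₂, EDTA, 0.4% Triton X100). Cleared lysates were immunoprecipitated with anti-Flag M2 beads. Inputs and IPs were immunoblotted for endogenous Bax, Bak and Flag.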

HL-60 = assay: Antiproliferative activity against human HL60 assessed as reduction in cell viability incubated for 3 days by Cell Titer Blue assay; type: functional, cell-based; settings: time 3.0 day
[4] = Terminal half-life in mouse at 12.5 mg/kg, iv formulated with 20 % HPBCD in water/ […]; type: ADME, organism-based; settings: in vivo, read-out: beta t1/2 (converted)
Daudi = assay: Antiproliferative activity against human Daudi assessed as reduction in cell viability incubated for 3 days by Cell Titer Blue assay; type: functional, cell-based; settings: time 3.0 day
AMO1 [5] = assay: Antitumor activity against human AMO1 xenografted in CB-17 SCID mouse assessed as tumor growth inhibition at 12.5 mg/kg, iv administered weekly for upto week 4 measured post last dose measured on day 10; type: functional; settings: time 4 weeks, read-out: TGI
Method in brief: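 Female CB-17 SCID mice, 6−7 weeks old. 5 × 10⁶ AMO-1 cells in growth medium/Matrigel 50:50 injected subcutaneously in the right flank. Randomised at about 200 mm³, n = 8 to 10 per group. Dosed iv in 20% HPbCD–25 mM HCl, daily for 5 days or weekly for 4 weeks. Calipers 2−3 times weekly; volume = length × width²/2. TGI computed from median change in volume versus control; delay judged at median volume 500 mm³.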

NCI-H929 = assay: Induction of apoptosis in human H929 cells assessed as induction of PARP cleavage incubated for 6 hrs by immunodetection analysis; type: functional, cell-based; settings: dose 1-3000 nM
Method in brief: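 H929 cells in RPMI 1640 with 10% FBS were seeded at 2 × 10⁶ cells per 35 mm dish. After 24 h they were exposed to compound for 6 h, then lysed (Hepes pH 7.4, KCl, MgCl₂, EDTA, 1% NP40). 5 μg lysate was assayed for cleaved PARP with the MSD apoptosis panel, read as RLU. Two independent biological experiments.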

THP-1 = assay: Induction of apoptosis in Bax/Bak knockout human THP1 cells at 1 to 3000 nM incubated for 2 hrs by annexin-V-FITC and propidium iodide staining based by flow cytometry; type: functional, cell-based; settings: dose 1-3000 nM
Method in brief: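 THP-1 cells, wild type or CRISPR BAX/BAK knockout (verified by Western blot), were treated for 2 h. They were washed in binding buffer (10 mM Hepes, 140 mM NaCl, 2.5 mM CaCl₂) and stained with annexin V-FITC and PI for 15 min at 20 °C in the dark. 10⁴ cells per sample were read by flow cytometry. Apoptotic plus necrotic cells were normalised to total cells. Two biological replicates; DMSO control.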

Sequence of Cytochrome P450 2C8 (P10632 whole entry): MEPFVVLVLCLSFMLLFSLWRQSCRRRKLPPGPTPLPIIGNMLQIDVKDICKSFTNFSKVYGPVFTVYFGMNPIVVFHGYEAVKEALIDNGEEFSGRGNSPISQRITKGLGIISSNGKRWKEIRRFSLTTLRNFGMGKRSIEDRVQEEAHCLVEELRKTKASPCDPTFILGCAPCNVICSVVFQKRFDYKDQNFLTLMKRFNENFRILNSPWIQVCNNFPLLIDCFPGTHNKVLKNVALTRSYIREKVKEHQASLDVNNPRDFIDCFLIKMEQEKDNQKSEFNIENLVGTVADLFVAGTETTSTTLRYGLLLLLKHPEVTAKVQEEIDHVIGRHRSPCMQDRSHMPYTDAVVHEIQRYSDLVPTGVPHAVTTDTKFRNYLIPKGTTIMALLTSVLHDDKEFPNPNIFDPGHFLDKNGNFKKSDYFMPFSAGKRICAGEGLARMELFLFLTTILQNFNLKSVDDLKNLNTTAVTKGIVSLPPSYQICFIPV

Drug metabolism (Cytochrome P450 2C8): Metabolite_Detected
Activity [2]: Dose-dependent effect
Activity [3]: inactive
half-life [4]: 5 h
Compound: COc1ccccc1-c1nccc(COc2ccccc2C[C@@H](Oc2ncnc3sc(-c4ccc(F)cc4)c(-c4ccc(OCCN5CCN(C)CC5)c(Cl)c4C)c23)C(=O)O)n1
inhibition in vivo at […] (AMO1 [1]): 190%
Activity (PL21): Active
Activity (HL-60): Active
Activity (Daudi): Active
inhibition in vivo at 12.5 mg/kg (AMO1 [5]): 108%
Activity (NCI-H929): Dose-dependent effect
Activity (THP-1): inactive
